Source: ChEMBL document CHEMBL1125399, “Perfluorocarbon-based antidiabetic agents” (1992)

Key:
Mus musculus [1] = assay: Effect on the mean body weight of mice on day 1 (pre) of swiss CD-1 mice (charles river), in groups of six dosed orally once per day for 4 days with 50 mg/kg of compound; assay type: functional; conditions: route oral
Summary of the method: (§1)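 Swiss CD-1 mice (20–25 g) in groups of six; vehicle controls in three cages of three. Compound 50 mg/kg or vehicle (2% Tween 80/saline) given by gavage each afternoon for 4 consecutive days. Body weight taken before dosing (day 1) and on the morning of day 5. Mice were then killed under halothane and heart and liver weighed, per 10 g body weight. Bonferroni t test.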

Mus musculus [2] = assay: Effect on the mean liver weight of mice on day 1 (pre) of swiss CD-1 mice (charles river), in groups of six dosed orally once per day for 4 days with 50 mg/kg of compound; expressed as mg/10 g body weight; assay type: functional; conditions: route oral
Mus musculus [3] = species on record: Mus musculus; assay: Percent plasma glucose concentration of drug treated mice (ob/ob) relative to vehicle control animals; assay type: functional
Summary of the method: (§2)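 Female ob/ob mice, 10 weeks old, fed ad libitum, in groups of 7–11. Dosed po once daily for 4 days in 0.5% methyl cellulose vehicle. Decapitated the next morning; 0.1 mL blood into saline with Trasylol and EDTA; plasma glucose by autoanalyzer. Reciprocal-transformed (y = 160/x) harmonic mean given as % of vehicle. Bonferroni-adjusted comparisons.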

Mus musculus [4] = assay: Effect on the mean heart weight of mice on day 1 (pre) of swiss CD-1 mice (charles river), in groups of six dosed orally once per day for 4 days with 50 mg/kg of compound; expressed as mg/10 g body weight; assay type: functional; conditions: route oral
Mus musculus [5] = assay: Effect on the mean body weight of mice on day 5 (post) of swiss CD-1 mice (charles river), in groups of six dosed orally once per day for 4 days with 50 mg/kg of compound; assay type: functional; conditions: route oral; summary of the method: as §1
Mus musculus [6] = assay: Percent plasma glucose concentration of drug treated mice (ob/ob) relative to vehicle control animals following 75 mg/kg administration.; assay type: functional; summary of the method: as §2
Mus musculus [7] = assay: Effect on the mean body weight of mice on day 1 (pre) of swiss CD-1 mice (charles river), in groups of six dosed orally once per day for 4 days with 50 mg/kg of compound; […]; assay type: functional; conditions: route oral
Mus musculus [8] = assay: Percent plasma glucose concentration of drug treated mice (ob/ob) relative to vehicle control animals was determined at the dose of 75 mg/kg

O=C(Nc1ccc(Cc2nn[nH]n2)cc1)C(F)(F)C(F)(F)C(F)(F)C(F)(F)C(F)(F)C(F)(F)C(F)(F)F
Body weight (Mus musculus [1]): 30.5 g | Liver weight (Mus musculus [2]): 1.25 g 10g-1 | Activity (Mus musculus [3]): 66% | Heart weight (Mus musculus [4]): 39 mg 10g-1 | Body weight (Mus musculus [5]): 31.4 g

O=C(O)C(F)(F)C(F)(F)C(F)(F)C(F)(F)C(F)(F)C(F)(F)F
Activity (Mus musculus [6]): 107%

O=C(Nc1ccc(Cc2nn[nH]n2)cc1)c1ccc(C(F)(F)F)cc1
Activity (Mus musculus [6]): 130%

O=C(O)C(F)(F)C(F)(F)C(F)(F)C(F)(F)F
Activity (Mus musculus [6]): 133%

CCCCNC(=O)C(F)(F)C(F)(F)C(F)(F)C(F)(F)C(F)(F)C(F)(F)C(F)(F)F
Activity (Mus musculus [6]): 70%

Cl.Nc1ccc(Cc2nn[nH]n2)cc1
Activity (Mus musculus [6]): 93% | Liver weight (Mus musculus [2]): 0.591 g 10g-1 | Heart weight (Mus musculus [4]): 43 mg 10g-1 | Body weight (Mus musculus [5]): 30.1 g | Body weight (Mus musculus [7]): 29.8 g

CCCCCCCC(=O)NNC(=O)C(F)(F)C(F)(F)C(F)(F)C(F)(F)C(F)(F)C(F)(F)C(F)(F)F
Activity (Mus musculus [6]): 74% | Body weight (Mus musculus [1]): 30.6 g | Liver weight (Mus musculus [2]): 1.44 g 10g-1 | Heart weight (Mus musculus [4]): 37 mg 10g-1 | Body weight (Mus musculus [5]): 30.6 g

OC(c1ccccc1)C(F)(F)C(F)(F)C(F)(F)C(F)(F)C(F)(F)C(F)(F)C(F)(F)C(F)(F)F (configuration not stated)
Activity (Mus musculus [6]): 64%

FC(F)(F)C(F)(F)C(F)(F)C(F)(F)C(F)(F)C(F)(F)C(F)(F)CNc1ccc(Cc2nn[nH]n2)cc1
Activity (Mus musculus [6]): 57% | Body weight (Mus musculus [1]): 30.3 g | Liver weight (Mus musculus [2]): 0.856 g 10g-1 | Heart weight (Mus musculus [4]): 39 mg 10g-1 | Body weight (Mus musculus [5]): 31.2 g

CCCCN(Cc1ccccc1)C(=O)C(F)(F)C(F)(F)C(F)(F)C(F)(F)C(F)(F)C(F)(F)C(F)(F)F
Activity (Mus musculus [6]): 61% | Body weight (Mus musculus [1]): 30.8 g | Liver weight (Mus musculus [2]): 1.18 g 10g-1 | Heart weight (Mus musculus [4]): 40 mg 10g-1 | Body weight (Mus musculus [5]): 31.1 g

CCCC(=O)Nc1ccc(Cc2nn[nH]n2)cc1
Activity (Mus musculus [6]): 108%

N#CCc1ccc(NC(=O)C(F)(F)C(F)(F)C(F)(F)C(F)(F)C(F)(F)C(F)(F)C(F)(F)F)cc1
Activity (Mus musculus [6]): 69%

Cc1ccc(NC(=O)C(F)(F)C(F)(F)C(F)(F)C(F)(F)C(F)(F)C(F)(F)C(F)(F)F)cc1
Activity (Mus musculus [6]): 58%

O=C(CCC(F)(F)F)Nc1ccc(Cc2nn[nH]n2)cc1
Activity (Mus musculus [6]): 104%

FC(F)C(F)(F)C(F)(F)C(F)(F)C(F)(F)C(F)(F)C(F)(F)F
Activity (Mus musculus [6]): 90%

O=C(Nc1ccc(Cc2nn[n-]n2)cc1)C(F)(F)C(F)(F)C(F)(F)F.[Na+]
Activity (Mus musculus [8]): 67%

CN(C(=O)C(F)(F)C(F)(F)C(F)(F)C(F)(F)C(F)(F)C(F)(F)C(F)(F)F)c1ccc(Cc2nnnn2C)cc1
Body weight (Mus musculus [1]): 29.9 g | Liver weight (Mus musculus [2]): 0.942 g 10g-1 | Activity (Mus musculus [3]): 67% | Heart weight (Mus musculus [4]): 41 mg 10g-1 | Body weight (Mus musculus [5]): 31.1 g

O=C(Nc1ccc(Cc2nnn(Cc3ccccc3)n2)cc1)C(F)(F)C(F)(F)C(F)(F)C(F)(F)C(F)(F)C(F)(F)C(F)(F)F
Body weight (Mus musculus [1]): 30.3 g | Liver weight (Mus musculus [2]): 0.787 g 10g-1 | Activity (Mus musculus [3]): 68% | Heart weight (Mus musculus [4]): 41 mg 10g-1 | Body weight (Mus musculus [5]): 31.4 g

COC(=O)NCC(F)(F)C(F)(F)C(F)(F)C(F)(F)C(F)(F)C(F)(F)C(F)(F)F
Activity (Mus musculus [6]): 57%

FC(F)(F)C(F)(F)C(F)(F)CNc1ccc(Cc2nn[nH]n2)cc1
Activity (Mus musculus [6]): 99%

CCCCCCC(F)(F)C(=O)Nc1ccc(Cc2nn[nH]n2)cc1
Activity (Mus musculus [6]): 80% | Body weight (Mus musculus [1]): 30.4 g | Liver weight (Mus musculus [2]): 0.671 g 10g-1 | Heart weight (Mus musculus [4]): 43 mg 10g-1 | Body weight (Mus musculus [5]): 31.7 g

O=C(Nc1ccc(-c2nn[nH]n2)cc1)C(F)(F)C(F)(F)C(F)(F)F
Activity (Mus musculus [6]): 75%

O=C(N(Cc1ccccc1)c1ccc(Cc2nn[nH]n2)cc1)C(F)(F)C(F)(F)C(F)(F)C(F)(F)C(F)(F)C(F)(F)C(F)(F)C(F)(F)F
Body weight (Mus musculus [1]): 29.8 g | Liver weight (Mus musculus [2]): 1.11 g 10g-1 | Activity (Mus musculus [3]): 55% | Heart weight (Mus musculus [4]): 39 mg 10g-1 | Body weight (Mus musculus [5]): 31.3 g

O=C(Nc1ccncc1)C(F)(F)C(F)(F)C(F)(F)C(F)(F)C(F)(F)C(F)(F)C(F)(F)F
Body weight (Mus musculus [1]): 30.7 g | Liver weight (Mus musculus [2]): 1.08 g 10g-1 | Activity (Mus musculus [3]): 66% | Heart weight (Mus musculus [4]): 39 mg 10g-1 | Body weight (Mus musculus [5]): 32.4 g

O=C(O)C(F)(F)C(F)(F)C(F)(F)C(F)(F)C(F)(F)C(F)(F)C(F)(F)C(F)(F)F
Activity (Mus musculus [6]): 124%

CC1(COc2ccc(CC3SC(=O)NC3=O)cc2)CCCCC1 (configuration not stated) [CIGLITAZONE]
Activity (Mus musculus [3]): 70%

CCNS(=O)(=O)C(F)(F)C(F)(F)C(F)(F)C(F)(F)C(F)(F)C(F)(F)C(F)(F)C(F)(F)F [SULFLURAMID]
Activity (Mus musculus [3]): 90%
